Data as given in ChEMBL document CHEMBL1124294, “Nonsteroidal antiandrogens. Synthesis and structure-activity relationships of 3-substituted derivatives of 2-hydroxypropionanilides” (1988).
Active and inactive are the calls of the source. No cut-off for these calls is given here.

Columns and labels:
Rattus norvegicus [1] = organism: Rattus norvegicus; assay: Effective dose required to inhibit 50 percent of androgen hormone activity in intact rat; format: functional
Summary of the method: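 Rats dosed with vehicle 0.5% polysorbate. Killed 24 h after the last dose; seminal vesicles dissected, blotted and weighed. Percent inhibition uses a cumulative castrate control group as the 100% effect. ED50 taken from dose-response curves.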

Rattus norvegicus [2] = organism: Rattus norvegicus; assay: Agonist activity indicated by a statistically significant increase in ventral prostate gland weight compared, to control animals; NA means no statistically significant increase in ventral prostate weight compared to controls.; format: functional, organism-based
Summary of the method: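 Male rats castrated at 24 days of age, groups of five. Killed 24 h after the final dose. Seminal vesicles and ventral prostate dissected, cleaned and weighed. Value is ventral prostate weight in mg, compared with castrated vehicle controls for statistical significance.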

Rattus norvegicus [3] = assay: Percent inhibition of androgen hormone activity in rat at 50 mg/kg; format: functional
Summary of the method: (§1)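 Rats dosed with vehicle 0.5% polysorbate. Killed 24 h after the last dose; seminal vesicles dissected, blotted and weighed. […] Percent inhibition uses a cumulative castrate control group as the 100% effect. ED50 taken from dose-response curves.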

Rattus norvegicus [4] = assay: Percent inhibition of androgen hormone in rat at 25 mg/kg; format: functional; summary of the method: as §1
Rattus norvegicus [5] = assay: Percent inhibition of androgen hormone in rat at 50 mg/kg; format: functional; summary of the method: as §1
Rattus norvegicus [6] = assay: Effect of compound on testosterone hormone level on 14-day dosing in intact rats; No statistically significant difference from controls; format: functional, organism-based
Rattus norvegicus [7] = assay: Effect of compound on LH level on 14-day dosing in intact rats 25 mg/kg; format: functional
Rattus norvegicus [8] = assay: Effect of compound on LH level on 14-day dosing in intact rats; No statistically significant difference from control; format: functional, organism-based
Rattus norvegicus [9] = assay: Effect of compound on testosterone hormone level on 14-day dosing in intact rats at 25 mg/kg.; format: functional
Rattus norvegicus [10] = assay: Effect of compound on testosterone hormone level on 14-day dosing in intact rats; format: functional
Rattus norvegicus [11] = assay: Effect of compound on LH level on 14-day dosing in intact rats; format: functional

CC(O)(CSc1ccc(F)cc1)C(=O)Nc1ccc(C#N)c(C(F)(F)F)c1 (centres undefined) was tested, and the ED50 (Rattus norvegicus [1]) was 0.5 mg/kg and the Weight (Rattus norvegicus [2]) was “Not significant”.

CC(O)(CSc1ccccc1)C(=O)Nc1ccc([N+](=O)[O-])cc1 (centres undefined) gave an inhibition in vivo at 50 mg/kg (Rattus norvegicus [3]) of 11%.

CC(O)(CSc1ccccc1)C(=O)Nc1ccc(Cl)c(Cl)c1 (centres undefined) showed an inhibition in vivo at 25 mg/kg (Rattus norvegicus [4]) of 44%.

Work on CC(O)(CS(=O)(=O)c1ccc(F)cc1)C(=O)Nc1ccc([N+](=O)[O-])c(C(F)(F)F)c1 (centres undefined) yielded an ED50 (Rattus norvegicus [1]) of 0.4 mg/kg.

In the case of CC(O)(CSc1ccccc1)C(=O)Nc1ccc(Cl)c([N+](=O)[O-])c1 (centres undefined), the inhibition in vivo at 50 mg/kg (Rattus norvegicus [5]) is reported as 36% and the Weight (Rattus norvegicus [2]) is reported as “Not significant”.

CC(O)(CS(=O)(=O)c1ccc(F)cc1)C(=O)Nc1ccc(C#N)c(C(F)(F)F)c1 (centres undefined) [BICALUTAMIDE] was tested, and the Testosterone (Rattus norvegicus [6]) was “inactive”, the LH (Rattus norvegicus [7]) was 1.04 ng/mL and the ED50 (Rattus norvegicus [1]) was 0.5 mg/kg. The LH (Rattus norvegicus [8]) was “inactive”, the Testosterone (Rattus norvegicus [9]) was 3.97 ng/mL and the Weight (Rattus norvegicus [2]) was “inactive”.

With CC(C)C(=O)Nc1ccc([N+](=O)[O-])c(C(F)(F)F)c1 [FLUTAMIDE] the Testosterone (Rattus norvegicus [10]) was <0.01 ng/mL, the LH (Rattus norvegicus [7]) was 9 ng/mL and the ED50 (Rattus norvegicus [1]) was 2 mg/kg. The Testosterone (Rattus norvegicus [9]) was 7.61 ng/mL, the Weight (Rattus norvegicus [2]) was “inactive” and the LH (Rattus norvegicus [11]) was <0.01 ng/mL.
